From ChEMBL document CHEMBL3784970, “Synthesis and molecular docking of N'-arylidene-5-(4-chlorophenyl)-1-(3,4-dichlorophenyl)-4-methyl-1H-pyrazole-3-carbohydrazides as novel hypoglycemic and antioxidant dual agents” (Bioorg Med Chem, 2016) come the findings set out here.

Structures are written as SMILES. Calls of active or inactive are those of the source. The rule behind the calls is not given here.

Data set [1] deals with Rattus norvegicus. In words: Antidiabetic activity in streptozotocin/nicotinamide-induced Wistar rat model of diabetes assessed as plasma glucose reduction at 50 mg/kg, ig measured at 1 to 7 hrs post dose by glucometric analysis. It is filed as functional, organism-based.
The nature of data set [2]: Antioxidant activity assessed as DPPH radical scavenging activity incubated for 20 mins. It is filed as physicochemical. The gist of the method:
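DPPH (100 μM in ethanol) was mixed with sample at different concentrations and incubated 20 min at room temperature in the dark, then A517 was read. % scavenging was calculated against a water control. IC was reported as mean ± SEM, n = 3.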
On the technique in general: The DPPH test is a chemical assay of radical scavenging.

Data set [3] in a line: Antioxidant activity assessed as DPPH radical scavenging activity at 100 uM incubated for 20 mins. The class given is physicochemical.
Data set [4] in a line: Antioxidant activity assessed as DPPH radical scavenging activity at 1 uM incubated for 20 mins. It is filed as physicochemical.
The nature of data set [5]: Antioxidant activity assessed as DPPH radical scavenging activity at 10 uM incubated for 20 mins. The class given is physicochemical.
For data set [6], the system named is Rattus norvegicus. In words: Antidiabetic activity in streptozotocin/nicotinamide-induced Wistar rat model of diabetes assessed as plasma glucose variation at 50 mg/kg, ig measured at 3 hrs post dose by glucometric analysis (reference value: -13 +/- 10%). The class given is functional.
For data set [7], the system named is Rattus norvegicus. In words: Antidiabetic activity in streptozotocin/nicotinamide-induced Wistar rat model of diabetes assessed as plasma glucose variation at 50 mg/kg, ig measured at 5 hrs post dose by glucometric analysis (reference value: -2 +/- 6%). The class given is functional.
Data set [8] deals with Rattus norvegicus. In words: Antidiabetic activity in streptozotocin/nicotinamide-induced Wistar rat model of diabetes assessed as plasma glucose variation at 50 mg/kg, ig measured at 1 hr post dose by glucometric analysis (reference value: 17 +/- 8%). It is filed as functional.
For data set [9], the system named is Rattus norvegicus. Nature of the data set: Antidiabetic activity in streptozotocin/nicotinamide-induced Wistar rat model of diabetes assessed as plasma glucose variation at 50 mg/kg, ig measured at 7 hrs post dose by glucometric analysis (reference value: -5 +/- 8%). It is filed as functional.

Regarding `COc1cc(/C=N/NC(=O)c2nn(-c3ccc(Cl)c(Cl)c3)c(-c3ccc(Cl)cc3)c2C)ccc1O`, in data set [1], the outcome was Active.

`Cc1c(C)c2c(c(C)c1O)CC[C@@](C)(CCC[C@H](C)CCC[C@H](C)CCCC(C)C)O2` [ALPHA-TOCOPHEROL]: the half-inhibitory concentration (IC50) in data set [2] was determined as 10.9 µM.

As to `COc1cc(/C=C/C(=O)O)ccc1O` [FERULATE], the Activity was 78.73% in data set [3], 3.06% in data set [4] and 14.52% in data set [5]. In addition, in [2], the half-inhibitory concentration (IC50) was determined as 47.7 µM.

With `COc1ccc(Cl)cc1C(=O)NCCc1ccc(S(=O)(=O)NC(=O)NC2CCCCC2)cc1` [GLYBURIDE], the Activity in [6] is -31%; in data set [7] it was -31%; in data set [8], -4%; in [9] it was -31%.

As for `O=c1c(O)c(-c2ccc(O)c(O)c2)oc2cc(O)cc(O)c12` [QUERCETIN], the IC50 in data set [2] was 31.7 µM.

As to `Cc1c(C(=O)NN2CCCCC2)nn(-c2ccc(Cl)cc2Cl)c1-c1ccc(Cl)cc1` [RIMONABANT], the Activity is reported as -21% in [6], -30% in data set [7], -30% in data set [8] and -39% in [9].

For the molecule `COc1cc(/C=C/C(=O)O)cc(OC)c1O` [SINAPINATE], the Activity is 90.61% in data set [3], 2.65% in data set [4] and 23.29% in [5]. In addition, in data set [2], the 50% inhibitory concentration (IC50) was 35.8 µM.

As a reminder, the IC50 is the concentration at which inhibition is half-maximal.
